Data on one compound can be found in ChEMBL document CHEMBL3616459, “Antimicrobial peptides with potential for biofilm eradication: synthesis and structure activity relationship studies of battacin peptides” (J Med Chem, 2015).

Assay [1] deals with Escherichia coli. The assay is described as follows: Bactericidal activity against Escherichia coli by time-kill assay. Format: functional, organism-based. The gist of the method:
(§1)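 Time-kill assay. Overnight culture diluted in LB to mid-log phase, 10^5–10^8 CFU/mL; 100 μL added to 10 mL peptide in LB at 1×, 2×, 4× and 20× MIC. Incubated with shaking at 100 rpm, at 28 °C (Ea1501, Psa) or 37 °C (E. coli, P. aeruginosa, S. aureus). Samples at 0, 0.5, 1, 3, 6, 9 and 24 h serially diluted in 0.9% saline and plated; colonies counted after 24 h. Run in duplicate. Bactericidal means ≥2-log10 CFU/mL drop versus the no-antibiotic control.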

For assay [2], the system named is Staphylococcus aureus. In words: Bactericidal activity against Staphylococcus aureus at 1 to 2 times MIC after 24 hrs by time-kill assay. Type of assay: functional, organism-based. An outline of the steps:
as §1

The test system of the next assay is Pseudomonas aeruginosa. In words: Antimicrobial activity against Pseudomonas aeruginosa after 24 hrs by spectrophotometry. Type of assay: functional.
Assay [3] concerns Staphylococcus aureus. The assay is described as follows: Antimicrobial activity against Staphylococcus aureus assessed as complete cell lysis at 2 times MIC […]. Type of assay: functional, organism-based.
Assay [4] deals with Pseudomonas syringae. In words: Bactericidal activity against Pseudomonas syringae pv. actinidiae 16027 at 1 to 2 times MIC after 9 hrs by time-kill assay. Format: functional, organism-based. The gist of the method: as §1
In assay [5] the test system is Escherichia coli. In words: Bactericidal activity against Escherichia coli assessed as reduction in bacterial count at 2 to 4 times MIC up to 9 hrs by time-kill assay relative to control. Type of assay: functional. An outline of the steps:
as §1

The subject of the next assay is Erwinia amylovora. In words: Bactericidal activity against Erwinia amylovora 1501 at MIC […] by time-kill assay. Format: functional, organism-based.
Assay [6] has as its system Staphylococcus aureus. In words: Antimicrobial activity against Staphylococcus aureus after 24 hrs by spectrophotometry. Type of assay: functional. The gist of the method: (§2)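 Broth microdilution in Luria broth. Overnight culture from a single colony, grown at 28 °C (Ea1501, Psa) or 37 °C (E. coli, S. aureus), adjusted to OD600 0.6. Peptide dissolved in LB with 0.5% acetic acid as a dilution series; 50 μL peptide plus 50 μL culture per well, triplicates.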

For assay [7], the system named is Escherichia coli. In words: Antimicrobial activity against Escherichia coli assessed as perturbed cell membrane at 2 times MIC measured after 24 hrs by scanning electron microscopy. Format: functional, organism-based. An outline of the steps:
(§3)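 Bacteria grown to OD600 0.3 in LB on glass slides for 24 h, then washed with 10 mM sodium phosphate pH 7.4. Treated 20 min with peptide in LB at twice the upper limit of its MIC, washed, and fixed in 4% glutaraldehyde 1 h. Dehydrated through graded ethanol, dried at 60 °C, platinum coated, and imaged by SEM at 10 kV.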

Assay [8] has as its system Escherichia coli. In words: Antimicrobial activity against Escherichia coli assessed as complete cell lysis at 2 times MIC measured after 24 hrs by scanning electron microscopy. Format: functional, organism-based. The gist of the method: as §3
The test system of assay [9] is Escherichia coli. In words: Bactericidal activity against Escherichia coli assessed as reduction in bacterial count at 2 to 4 times MIC after 24 hrs by time-kill assay relative to control. Format: functional, organism-based. The gist of the method: as §1
The subject of assay [10] is Pseudomonas syringae. In words: Inhibition of Pseudomonas syringae pv. actinidiae 16027 biofilm formation at 5 uM after 48 hrs. Type of assay: functional. The gist of the method: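 Psa16027 overnight culture (OD600 0.3) grown at 28 °C in LB. 50 μL peptide in LB (1–100 μM) plus 50 μL diluted culture, triplicates, incubated 48 h at 28 °C at 50 rpm. Wells stained with 1% crystal violet for 5 min and washed; stain solubilized in 96% ethanol and A560 read as biofilm mass. For imaging, 12-well plates were used and stained biofilms viewed at 400×.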

The nature of assay [11]: Antimicrobial activity against Pseudomonas syringae pv. actinidiae 16027 after 24 hrs by spectrophotometry. Format: functional. To be noted: Pseudomonas syringae, 16027, 24 h. An outline of the steps: as §2
Assay [12] has as its system Staphylococcus aureus. In words: Bactericidal activity against Staphylococcus aureus by time-kill assay. Format: functional, organism-based. The gist of the method:
as §1

Converted amounts (≈) assume the structure as drawn. The source made the active and inactive calls. No cut-off for these calls is given here. Non-standard residues stand in square brackets, D forms with d. Residues, ends and D or L forms follow the SMILES beside them. ξ: configuration not given here. *: point of attachment. Hexanoyl(4ξ-Me) = CCC(C)CCC(=O)*; dDab = NCC[C@@H](N)C(=O)O; Dab = NCC[C@H](N)C(=O)O

On to `CCC(C)CCC(=O)N[C@H](CCN)C(=O)N[C@@H](CCN)C(=O)N[C@@H](CCN)C(=O)N[C@@H](CC(C)C)C(=O)N[C@H](Cc1ccccc1)C(=O)N[C@@H](CCN)C(=O)N[C@@H](CCN)C(=O)N[C@@H](CC(C)C)C(N)=O` (stereo partly drawn) ({Hexanoyl(4ξ-Me)}-[dDab][Dab][Dab]L[dF][Dab][Dab]L-NH2), for which the Activity entry in the assay with Escherichia coli [1] was “Dose-dependent effect”; in the assay with Escherichia coli [5], above 3 deltalog10CFU/ml; with Staphylococcus aureus [12], “Dose-dependent effect”. The outcome in the assay on Staphylococcus aureus [2], with Staphylococcus aureus [3], with Pseudomonas syringae [4], with Escherichia coli [7] and in the assay with Escherichia coli [8] was Active. Besides, the MIC (against Pseudomonas aeruginosa; in the assay with Staphylococcus aureus [6]; in assay [11]) was 1 µM (≈ 1 µg/mL) each time. Moreover, the outcome with Erwinia amylovora and in the assay with Escherichia coli [9] was inactive. Also, in the assay with Pseudomonas syringae [10], the inhibition entry is “Active”.
